Results from different studies.
Target: Tyrosine-protein kinase ABL2 (ABL2, Homo sapiens, UniProt P42684)

Compound | test | conditions | remaining binding
COc1cc2ncnc(Nc3ccc(F)c(Cl)c3)c2cc1OCCCN1CCOCC1 | cell-free assay, competition with immobilised ligand | 10 µM | 83%
CCN1CCN(Cc2ccc(C(=O)Nc3ccc(C)c(Oc4ccc5c(c4)CC(=O)N5)c3)cc2C(F)(F)F)CC1 | binding, competition with immobilised ligand | 1 µM | 20%
CNC(=O)c1cc(Oc2ccc(NC(=O)Nc3ccc(Cl)c(C(F)(F)F)c3)cc2)ccn1 | cell-free assay, competition with immobilised ligand | 10 µM | 33%
C[C@@H](c1ccc(-n2cnc3c(N)ncnc32)cc1)N1CCc2nn(C)c(Cc3ccccc3)c2C1=O | binding, competition with immobilised ligand | 0.1 µM | 76%
O=C(NCc1ncc(C(F)(F)F)cc1Cl)c1ccc2c(c1)C1(CCS(=O)(=O)CC1)[C@@H](C1CC1)N2S(=O)(=O)c1ccc(F)cc1 | cell-free assay, competition with immobilised ligand | 1 µM | 100%
O=C(NCCCN1CCOCC1)c1ccc(Nc2nccc(-c3cc4ccccc4s3)n2)cc1 | binding, competition with immobilised ligand | 1 µM | 85%
CN(CCCC(F)(F)F)c1nccc(-c2cnn3ncccc23)n1 | binding | 1 µM | 93%
FC(F)(F)Oc1cccc(-c2cnc3ccc(-c4ccncc4)nn23)c1 | cell-free assay, competition with immobilised ligand | 5 µM | 76%
CNCc1ccccc1-c1csc([C@@H](C)Nc2nc(C)nc3cc(OC)c(OC)cc23)c1 | cell-free assay, competition with immobilised ligand | 1 µM | 100%
CC1CCCN1c1nccc(-c2cnn3ncccc23)n1 (stereo not drawn) | binding | 1 µM | 100%
O=C(NCCCC1CCCCC1)c1ccc(CNC(=O)c2cnn(-c3ccccc3)c2C(F)(F)F)cc1 | cell-free assay, competition with immobilised ligand | 0.1 µM | 87%
CCN(CC)CCNC(=O)c1c(C)[nH]c(/C=C2\C(=O)Nc3ccc(F)cc32)c1C | cell-free assay, competition with immobilised ligand | 10 µM | 51%
CN(c1nccc(-c2cnn3ncccc23)n1)C1CC1 | binding | 1 µM | 99%
CS(=O)(=O)CCNCc1ccc(-c2ccc3ncnc(Nc4ccc(OCc5cccc(F)c5)c(Cl)c4)c3c2)o1 | cell-free assay, competition with immobilised ligand | 10 µM | 100%
CN(C)c1ncc(F)c(-c2cnn3ncccc23)n1 | binding | 1 µM | 100%
CO[C@@H](C)c1c(Nc2ccc([C@H](N(C)C(=O)C3CCS(=O)(=O)CC3)C(F)(F)F)cc2)cnc2cc(Cl)nn12 | cell-free assay, competition with immobilised ligand | 1 µM | 85%
Cc1c(-c2ccccc2)oc2c(C(=O)OCCN3CCCCC3)cccc2c1=O | cell-free assay, competition with immobilised ligand | 0.1 µM | 100%
C[C@@H](c1cccc(C#N)c1)n1cc(Cl)cc(C(N)=O)c1=N | cell-free assay, competition with immobilised ligand | 1 µM | 84%
C[C@@H]1CCN(c2nccc(-c3cnn4ncccc34)n2)C1 | binding | 1 µM | 76%
CN1CC[C@H](c2c(O)cc(O)c3c(=O)cc(-c4ccccc4Cl)oc23)[C@H](O)C1 | cell-free assay, competition with immobilised ligand | 10 µM | 80%
COc1ccnn2ncc(-c3ccnc(N(C)C)n3)c12 | binding | 1 µM | 86%
CC(C)(O)c1cncc(-c2nc3ccc(F)cc3n2C2CC2)c1 | cell-free assay, competition with immobilised ligand | 1 µM | 100%
CCN(CC)Cc1cc(Nc2ccnc3cc(Cl)ccc23)ccc1O | cell-free assay, competition with immobilised ligand | 10 µM | 100%
COc1cccc(CNC(=O)c2nc3scc(COCc4ccc(C(=O)O)cc4)c3c(=O)[nH]2)c1 | cell-free assay, competition with immobilised ligand | 1 µM | 82.2%
C=CC(=O)N1CCC(C(=O)NCC(=O)N2CCN(c3nc(-c4cnc(N)nc4C(F)F)nc(N4CCOCC4)n3)CC2)CC1 | binding, competition with immobilised ligand | 1 µM | 91%
CNC(=O)[C@@H]1CC[C@@H](n2c(-c3ccc4cnccc4c3)nc3ccc(C(=O)NCc4cccc(C(N)=O)c4)cc32)C1 | binding, competition with immobilised ligand | 1 µM | 98%
O=C(c1ccc(Nc2nccc(-c3cc4ccccc4s3)n2)cc1)N1CCC(N2CCCC2)CC1 | binding, competition with immobilised ligand | 1 µM | 77%
N#CC1(c2ccccn2)CCN(Cc2cc(C(=O)N3CCCC3)c(=O)n3ccccc23)CC1 | cell-free assay, competition with immobilised ligand | 1 µM | 100%
Cc1cnc(Nc2ccc(C(=O)N3CCC(N4CCCC4)CC3)cc2)nc1-c1cc2ccccc2s1 | binding, competition with immobilised ligand | 1 µM | 43%
O=C(Nc1c[nH]nc1C(=O)NC1CCNCC1)c1cc(F)cc(F)c1 | binding, competition with immobilised ligand | 1 µM | 100%
